From PMC2818319 (Bioorganic & medicinal chemistry letters, 2009)

What was measured:
integrin CD11b/CD18 = integrin CD11b/CD18 (Homo sapiens, UniProt P11215); assay: adhesion of K562 CD11b/CD18 cells to immobilized Fibrinogen; type: cell-based; conditions: for EC50: read-out: EC50 (Effective Concentration for 50% increase in cell adhesion), K562 CD11b/CD18 cells, ligand Fg, NB=No increase in binding of K562 CD11b/CD18 cells to ligand Fg
Procedure, shortened: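 K562 cells stably transfected with wild-type integrin CD11b/CD18. Adhesion to immobilized ligand is measured in the presence of test compound. Secondary validation used two ligands, Fg and iC3b. For the analogue series, EC50 (μM) was derived from the increase in adhesion to Fg; absence of any increase was reported as no binding.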

integrin CD11a/CD18 = integrin CD11a/CD18 (Homo sapiens, UniProt P20701); assay: adhesion of K562 CD11a/CD18 cells to immobilized ICAM-1; type: cell-based; conditions: for selectivity for integrin CD11b/CD18 over CD11a/CD18: K562 CD11b/CD18 vs K562 CD11a/CD18 cell adhesion
Procedure, shortened: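 K562 cells stably transfected with wild-type integrin CD11a/CD18. Test compound obtained as pure powder and assessed for its ability to increase adhesion of these cells to immobilized ICAM-1. This is compared with adhesion of K562 CD11b/CD18 cells to judge selectivity.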

[1] = molecular target: recombinant αA-domain of CD11b/CD18 (Homo sapiens, UniProt P11215); assay: binding of purified recombinant αA-domain to immobilized Fg; conditions: in words

Q: How did the EC50 (integrin CD11b/CD18) turn out when `COC(=O)CN1C(=O)S/C(=C\c2ccc(Sc3ccccc3)o2)C1=O` [compound 5] was run?
A: The EC50 was over 50 µM.

Q: For `CCOC(=O)CN1C(=O)S/C(=C\c2ccc(-c3ccc(Cl)cc3Cl)o2)C1=O` [compound 2], which “level of K562 CD11b/CD18 cell-adhesion in secondary assays” value (integrin CD11b/CD18; ligands Fg and iC3b) is on record?
A: The value was “high levels”.

Q: And the “selectivity for integrin CD11b/CD18 over CD11a/CD18” value (integrin CD11a/CD18)?
A: Its value is “two-fold higher selectivity”.

Q: For `CCOC(=O)CN1C(=O)S/C(=C\c2ccc(-c3ccc(C(=O)O)cc3C)o2)C1=O` [compound 11], which EC50 (integrin CD11b/CD18) is on record?
A: Its EC50 is over 50 µM.

Q: How did the “ligand efficiency (BEI)” value (integrin CD11b/CD18) turn out when `CCOC(=O)CN1C(=O)S/C(=C\c2ccc(-c3ccccc3)o2)C1=O` [compound 6] was run?
A: The value was 14.

Q: And the “selectivity for integrin CD11b/CD18 over CD11a/CD18” value (integrin CD11a/CD18)?
A: Its value is “high selectivity”.

Q: And the “increase of K562 CD11a/CD18 cell adhesion to ICAM-1” value (integrin CD11a/CD18; in words)?
A: The value was “no appreciable binding”.

Q: What about the “binding of αA-domain to immobilized Fg” value [1] of the same compound?
A: The value was “increasing its binding to immobilized Fg”.

Q: With `COC(=O)CN1C(=O)S/C(=C\c2ccc(-c3ccc(C(=O)O)cc3)o2)C1=O` [compound 12] as the compound, how does the EC50 (integrin CD11b/CD18) read?
A: The EC50 was over 50 µM.

Q: For `CCOC(=O)CN1C(=O)S/C(=C\c2ccc(N3CCOCC3)o2)C1=O` [compound 3], which EC50 (integrin CD11b/CD18) is on record?
A: Its EC50 is over 50 µM.

Q: How did the EC50 (integrin CD11b/CD18) turn out when `NS(=O)(=O)c1ccc(N2C(=O)S/C(=C\c3ccc(Cc4ccccc4)o3)C2=O)cc1` [compound 22] was run?
A: The EC50 was over 50 µM.

Q: With `COC(=O)C(C)N1C(=O)S/C(=C\c2ccc(-c3ccc(Cl)cc3Cl)o2)C1=O` (stereo not shown) [compound 13] as the compound, how does the “agonist activity in words” value (integrin CD11b/CD18; K562 CD11b/CD18 cell adhesion) read?
A: Its value is “inactive”.

Q: What about the EC50 (integrin CD11b/CD18) of the same compound?
A: Its EC50 is over 50 µM.
